From PubChem
LMPTP block: LMPTP (human) inhibition; AID 651560; 360,000 compounds, 0.22% hits; P24666; inhibition, % at 20 µM; recombinant LMPTP-A, OMFP fluorogenic substrate, fluorescence intensity;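 active = compounds that cut the enzyme signal by at least half of the control window in the single-dose screen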;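 also: plate controls were DMSO wells with enzyme plus substrate for no effect and substrate without enzyme for full effect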
Target sequence (P24666 whole entry, looked up): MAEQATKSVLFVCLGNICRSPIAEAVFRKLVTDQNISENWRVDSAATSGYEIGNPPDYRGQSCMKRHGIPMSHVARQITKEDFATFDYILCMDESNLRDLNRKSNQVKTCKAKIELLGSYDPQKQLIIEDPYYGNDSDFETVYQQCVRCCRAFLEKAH
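Test system: LMPTP-A phosphatase enzyme. Amount: LMPTP-A at 0.625 nM final in the reaction. Reagent: OMFP substrate, 400 µM final. Times: 50 min at room temperature. Signal: endpoint fluorescence intensity from OMFP dephosphorylation. Read-out basis: % inhibition. Benchmarks: no-enzyme and uninhibited controls.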
CSN deneddyl inh: blocks human CSN-mediated cullin deneddylation; Purified CSN, SCF-Nedd8-OG deneddylation, fluorescence polarization; inhibition, % at 12.5 µM; 360,000 compounds, 0.38% hits; AID 651999;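 active = pattern-corrected inhibition above about 35%, with an unprinted fluorescence ratio check between 0.5 and 1.5, limit read from the data, passing the limit was not always enough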;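 also: 0% = enzyme with substrate and 100% = substrate without enzyme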
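Material: purified human Csn5 enzyme expressed in HEK293T cells / Medium: Tris buffer pH 7.5, NaCl, DTT, Tween-20, trehalose, ovalbumin / Compound dosing: 12.5 µM single point / Schedule: 90 min incubation of compound, enzyme and substrate at room temperature / Signal: fluorescence polarization of the substrate / Control set: no-enzyme wells high, enzyme-with-substrate wells low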
STEP block: STEP (human) phosphatase inhibition; recombinant STEP, OMFP fluorogenic substrate, fluorescence; inhibition, % at 20 µM; 360,000 compounds, 0.25% hits;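 active = inhibition at 20 µM, scaled per plate between control wells, above about 37%, limit read from the data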;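 also: 0% = DMSO with enzyme and substrate and 100% = substrate only without enzyme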
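System: isolated STEP enzyme; schedule: 20 min enzyme reaction at room temperature, protected from light; medium: Bis-Tris buffer pH 6.0, 2.5 mM DTT, 0.005% Tween 20; signal: fluorescence, 480/540 nm; dosing: single compound dose of 20 µM, 1% DMSO final; also added: OMFP substrate, 25 µM final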
Scp1 inh: Scp-1 (human) phosphatase inhibition. Q9GZU7. Recombinant Scp1, phosphopeptide, malachite green phosphate absorbance. inhibition, % at 20 µM. 340,000 compounds, 0.88% hits. AID 493091;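 active = inhibition above about 50% at 20 µM, limit read from the data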;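 also: plate controls were DMSO wells with enzyme for no effect and wells lacking enzyme for full effect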
Target sequence (Q9GZU7 76-261 limits assumed): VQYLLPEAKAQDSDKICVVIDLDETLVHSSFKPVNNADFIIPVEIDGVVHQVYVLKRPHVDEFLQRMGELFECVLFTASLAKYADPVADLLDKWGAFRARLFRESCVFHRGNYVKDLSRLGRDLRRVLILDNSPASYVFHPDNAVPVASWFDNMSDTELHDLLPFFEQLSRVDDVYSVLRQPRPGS
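System: truncated SCP-1 phosphatase (76-261aa); medium: Tris acetate buffer pH 5.5 with MgCl2 and Tween-20; incubation: 45 min room-temperature reaction, 5 min colour, 30 min stabiliser; compound: single 20 µM dose, 1% DMSO; reagent: Phosphorylated 17-residue peptide substrate; read-out: % inhibition at 20 µM; technique: colorimetric free-phosphate detection, absorbance 630 nm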
SUMO1 PPI mod: SUMO1-SIM interaction modulation. SUMO1 binding to a labelled peptide, TR-FRET, 1 h. inhibition, % at 20 µM. 360,000 compounds, 0.33% hits. AID 602429; in the data active = inhibition above about 37%
Target sequence (P63165 whole entry, looked up): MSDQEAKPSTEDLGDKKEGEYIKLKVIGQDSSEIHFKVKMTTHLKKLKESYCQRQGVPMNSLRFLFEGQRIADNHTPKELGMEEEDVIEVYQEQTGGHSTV
DNMT1 block: blocks human DNA methyltransferase DNMT1; P26358; DNMT1 molecular beacon, Hinp1I cleavage, fluorescence; inhibition (reported as % activation of signal), % at 10 µM; 360,000 compounds, 0.83% hits; AID 588458; in the data active = inhibition above about 50%
Starred values were filed as active, the others as inactive; . = no result given. Compounds with a hit are over-represented: about 2% of the library has one in this group of screens.

SMILES | LMPTP block | CSN deneddyl inh | STEP block | Scp1 inh | SUMO1 PPI mod | DNMT1 block
COc1ccc(/C(C)=N/NC(=O)c2nnn(-c3nonc3N)c2-c2ccccc2)cc1 | 52* | 8 | 29 | 14 | 2 | 24
O=C(N/N=C/c1ccc2c(c1)OCO2)c1sc2cccc(Cl)c2c1Cl | 1 | -1 | 0 | -7 | -3 | 35
COc1ccc(C(=O)NCCS(=O)(=O)N(C)Cc2ccccc2)cc1 | -1 | 4 | -2 | -6 | 5 | -1
CCCc1cc(=O)oc2cc(OCC(=O)NC3CC(C)(C)NC(C)(C)C3)ccc12 | -1 | 0 | -3 | -2 | 2 | -2
COc1cc(NC(=S)N2CCN(C(=O)C3CCCO3)CC2)c(OC)cc1Cl (stereo not drawn) | -1 | -6 | 19 | -4 | 4 | -3
COc1ccc(Nc2nc(Cl)c(C=O)s2)cc1 | 0 | 41* | -5 | . | -23 | -9
O=C(/C=C/c1ccc(F)cc1)NC(=S)NNC(=O)c1cnccn1 | 0 | 2 | 3 | 69* | -3 | 3
Cc1ccc(Cl)cc1NC(=S)N1CCC(c2ccccc2)C1 (stereo not drawn) | -1 | 4 | 3 | -12 | 4 | -2
O=C(COC(=O)CC1SC(N2CCCC2)=NC1=O)Nc1ccc(Br)cc1 (stereo not drawn) | 0 | -8 | 2 | -6 | 1 | 0
CCN(CC)CCn1c2ccccc2c2nc3ccc([N+](=O)[O-])cc3cc21 | 5 | 9 | 2 | 11 | 1 | 48
O=C(NC(=S)NCCC1=CCCCC1)c1cccnc1 | 0 | 2 | -1 | -1 | -3 | -2
Cc1cccc(C)c1NC(=O)CSCC(=O)c1ccc(O)c(O)c1 | 48* | 0 | -2 | -2 | -2 | 1
COc1cccc2c1Oc1ncccc1N(C(=O)CCC(=O)NCc1ccc(C)cc1)C2 | -1 | 0 | 3 | -7 | 4 | -5
Cc1ccc(NC(=S)N2CCN(Cc3ccccc3)CC2)cc1 | 0 | 3 | 2 | -2 | -2 | 1
CC(C)=CCC/C(C)=C/CC/C(C)=C/CC/C(C)=C/CC1=C(C)C(=O)c2ccccc2C1=O | 0 | -1 | 0 | -1 | -9 | -4
COC(=O)c1cc2occc2n1Cc1nc(-c2ccc(Cl)cc2)oc1C | 1 | -1 | 0 | -10 | 1 | 1
CN(C)S(=O)(=O)c1ccc(C(=O)OCC(=O)c2ccc3c(c2)NC(=O)CO3)cc1 | 57* | 4 | 6 | -8 | 15 | 41
Cc1cc(OCC(=O)Nc2cccnc2)c2c(C)c(C)c(=O)oc2c1 | 2 | 6 | 4 | 2 | 76* | 5
C#CCOCCOCCOCCNc1nc(N2CCN(C(=O)[C@H](CCCCN)n3cc([C@@H](N)C(C)CC)nn3)CC2)nc(N2CCN(C(=O)[C@H](Cc3cc4ccccc4[nH]3)n3cc([C@@H](N)CC(C)C)nn3)CC2)n1 (stereo partly drawn) | -5 | 45* | -3 | 8 | -112 | -111
N=C(N)c1ccc(OCCCCCOc2ccc(C(=N)N)cc2)cc1 | 58* | 3 | -3 | -9 | -65 | 20
C=CC#CC[N+]1(CC#Cc2ccccc2)CCOCC1 | 52* | 166* | 5 | 9 | 37* | -30
COc1ccc(S(=O)(=O)NCCc2c[nH]c3ccc(C)cc23)cc1 | -1 | 1 | 3 | -8 | 4 | -8
Cc1ccc(N=Nc2c(N)[nH]n3c(=O)cc(-c4ccccc4)nc23)cc1 | 70* | -6 | 21 | 36 | -9 | -25
C=C1c2cccc(O)c2C(O)=C2C(=O)[C@]3(O)C(O)=C(C(N)=O)C(=O)[C@@H](N(C)C)[C@@H]3[C@@H](O)[C@H]12 | 88* | 49 | 25 | 39 | 72* | 90*
